Active and inactive are the calls of the source. How the calls were made is not given here.
Legend:
[1] = target: T1, Toll-like receptor 9 (Mus musculus) (UniProt Q9EQU3); assay: Inhibition of TLR9 in BALB/c mouse BMDM assessed as downregulation of CpG-stimulated IL-6 level at 5 ug/ml preincubated for 18 hrs followed by CpG challenge measured after 24 hrs by ELISA relative to control
T1 sequence (whole entry): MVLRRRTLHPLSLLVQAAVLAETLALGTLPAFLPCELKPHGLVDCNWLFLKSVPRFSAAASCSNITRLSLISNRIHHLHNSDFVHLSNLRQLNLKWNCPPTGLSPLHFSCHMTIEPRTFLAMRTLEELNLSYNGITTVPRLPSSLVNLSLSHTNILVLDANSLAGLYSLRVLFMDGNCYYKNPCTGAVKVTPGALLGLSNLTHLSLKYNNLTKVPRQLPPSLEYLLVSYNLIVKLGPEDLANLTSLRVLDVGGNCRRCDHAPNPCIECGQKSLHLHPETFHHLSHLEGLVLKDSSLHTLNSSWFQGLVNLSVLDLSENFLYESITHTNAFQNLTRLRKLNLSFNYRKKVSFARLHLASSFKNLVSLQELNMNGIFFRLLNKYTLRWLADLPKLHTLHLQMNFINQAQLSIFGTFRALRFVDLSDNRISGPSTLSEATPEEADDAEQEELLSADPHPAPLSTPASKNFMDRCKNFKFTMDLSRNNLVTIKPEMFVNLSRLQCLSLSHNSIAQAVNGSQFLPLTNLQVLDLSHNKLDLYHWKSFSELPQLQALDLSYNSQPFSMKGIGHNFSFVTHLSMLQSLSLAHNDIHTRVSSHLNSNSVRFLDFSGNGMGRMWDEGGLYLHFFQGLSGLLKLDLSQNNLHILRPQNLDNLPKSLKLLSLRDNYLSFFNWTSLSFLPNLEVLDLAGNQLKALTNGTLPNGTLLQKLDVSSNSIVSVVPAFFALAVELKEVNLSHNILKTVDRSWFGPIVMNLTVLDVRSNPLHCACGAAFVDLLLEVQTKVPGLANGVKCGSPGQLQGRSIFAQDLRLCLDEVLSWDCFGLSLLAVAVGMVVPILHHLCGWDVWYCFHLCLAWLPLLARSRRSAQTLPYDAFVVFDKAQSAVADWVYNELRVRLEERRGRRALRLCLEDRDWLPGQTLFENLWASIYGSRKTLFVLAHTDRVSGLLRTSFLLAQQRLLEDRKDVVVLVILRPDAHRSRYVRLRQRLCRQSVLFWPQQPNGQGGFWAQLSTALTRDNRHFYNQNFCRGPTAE
How it was run: (§1)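 BALB/c male bone marrow macrophages were differentiated 7 days with L929 supernatant (≥99% CD11b+/F4/80+). Cells were plated at 2 × 10^5/well in triplicate, rested overnight, and given compounds at 5 μg/mL for 18 h. They were then stimulated with 100 ng/mL S. minnesota LPS, 10 ng/mL Pam3CSK4 (BLP) or 0.01 μM CpG for 24 h. Supernatant IL-12p40 and IL-6 were measured by ELISA (sensitivity 16 pg/mL).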

[2] = target: T1, Toll-like receptor 9 (Mus musculus); assay: Inhibition of TLR9 in BALB/c mouse BMDM assessed as downregulation of CpG-stimulated IL-12p40 level at 5 ug/ml preincubated for 18 hrs followed by CpG challenge measured after 24 hrs by ELISA relative to control; how it was run: as §1
[3] = target: T2, TLR2/TLR6 (Mus musculus) (UniProt Q9QUN7+Q9EPW9); assay: Inhibition of TLR2/6 in BALB/c mouse BMDM assessed as downregulation of BLP-stimulated IL-6 level at 5 ug/ml preincubated for 18 hrs followed by BLP challenge measured after 24 hrs by ELISA relative to control; assay type: protein-complex assay; how it was run: as §1
[4] = target: T2, TLR2/TLR6 (Mus musculus); assay: Inhibition of TLR2/6 in BALB/c mouse BMDM assessed as downregulation of BLP-stimulated IL-12p40 level at 5 ug/ml preincubated for 18 hrs followed by BLP challenge measured after 24 hrs by ELISA relative to control; assay type: protein-complex assay; how it was run: as §1
[5] = target: T3, Toll-like receptor 4 (Mus musculus) (UniProt Q9QUK6); assay: Inhibition of TLR4 in BALB/c mouse BMDM assessed as downregulation of LPS-stimulated IL-6 level at 5 ug/ml preincubated for 18 hrs followed by LPS challenge measured after 24 hrs by ELISA relative to control; how it was run: as §1
T3 sequence (whole entry): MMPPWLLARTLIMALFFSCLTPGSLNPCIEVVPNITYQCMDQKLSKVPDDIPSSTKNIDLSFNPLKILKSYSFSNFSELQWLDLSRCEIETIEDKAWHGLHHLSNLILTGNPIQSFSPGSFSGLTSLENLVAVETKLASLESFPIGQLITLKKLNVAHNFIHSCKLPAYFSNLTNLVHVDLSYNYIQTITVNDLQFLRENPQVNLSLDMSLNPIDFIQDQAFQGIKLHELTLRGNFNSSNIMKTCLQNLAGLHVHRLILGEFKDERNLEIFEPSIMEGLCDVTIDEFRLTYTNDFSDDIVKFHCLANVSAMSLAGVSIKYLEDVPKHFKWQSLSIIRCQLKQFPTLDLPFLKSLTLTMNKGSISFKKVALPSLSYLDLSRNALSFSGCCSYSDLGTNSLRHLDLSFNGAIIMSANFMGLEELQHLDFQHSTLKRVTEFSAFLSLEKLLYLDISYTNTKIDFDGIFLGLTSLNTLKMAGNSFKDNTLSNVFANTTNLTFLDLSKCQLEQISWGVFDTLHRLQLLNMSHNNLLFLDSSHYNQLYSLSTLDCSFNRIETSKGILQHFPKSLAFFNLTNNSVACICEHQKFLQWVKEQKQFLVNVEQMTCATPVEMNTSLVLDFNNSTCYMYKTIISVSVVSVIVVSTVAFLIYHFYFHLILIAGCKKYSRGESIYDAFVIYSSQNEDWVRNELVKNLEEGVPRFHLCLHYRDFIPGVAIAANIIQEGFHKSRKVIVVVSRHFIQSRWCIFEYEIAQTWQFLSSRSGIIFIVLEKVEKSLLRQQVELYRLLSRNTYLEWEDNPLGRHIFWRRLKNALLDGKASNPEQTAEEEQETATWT

[6] = target: T3, Toll-like receptor 4 (Mus musculus); assay: Inhibition of TLR4 in BALB/c mouse BMDM assessed as downregulation of LPS-stimulated IL-12p40 level at 5 ug/ml preincubated for 18 hrs followed by LPS challenge measured after 24 hrs by ELISA relative to control; how it was run: as §1

Compound | inhibition [1] | inhibition [2] | inhibition [3] | inhibition [4] | inhibition [5] | inhibition [6]
O=S(=O)(CCN1CCOCC1)Nc1ccccc1 | inactive | inactive | inactive | inactive | inactive | inactive
Cc1ccc(CS(=O)(=O)CCCN2CCCC2)cc1 | inactive | inactive | inactive | inactive | inactive | inactive
CC[C@H](C)NCCS(=O)(=O)Cc1cccc(F)c1 | inactive | inactive | inactive | inactive | inactive | inactive
O=S(=O)(CCN1CCOCC1)Nc1ccc(F)cc1 | inactive | inactive | inactive | inactive | inactive | Active
CN(C)CCNS(=O)(=O)Cc1ccc([N+](=O)[O-])cc1 | inactive | inactive | Active | inactive | inactive | inactive
O=S(=O)(CCN1CCOCC1)c1ccccc1 | inactive | inactive | inactive | Active | inactive | inactive
O=S(=O)(CCN1CCCC1)Cc1ccc(Br)cc1 | inactive | inactive | inactive | inactive | inactive | Active
CN(C)CCCS(=O)(=O)Cc1ccc(Br)cc1 | inactive | inactive | inactive | inactive | Active | inactive
O=S(=O)(CCCN1CCOCC1)Cc1ccc(Br)cc1 | inactive | inactive | Active | inactive | inactive | inactive
CC[C@@H](C)NCCS(=O)(=O)c1ccccc1 | inactive | inactive | inactive | inactive | inactive | inactive
CN(C)CCN(C)CCS(=O)(=O)Cc1ccc(F)cc1 | inactive | inactive | inactive | Active | inactive | inactive
CN(C)CCN(C)CCS(=O)(=O)Cc1cccc(F)c1 | inactive | inactive | inactive | inactive | inactive | inactive
CN(C)CCS(=O)(=O)NCc1ccccc1 | inactive | inactive | inactive | inactive | inactive | inactive
CN(C)CCOP(=O)(O)Cc1ccc(Br)cc1 | inactive | inactive | inactive | inactive | inactive | inactive
Cc1ccc(CS(=O)(=O)NCCN2CCCC2)cc1 | inactive | inactive | inactive | inactive | inactive | inactive
O=C(Cc1ccccc1)NCCN1CCCC1 | Active | Active | Active | inactive | Active | Active
CN(C)CCS(=O)(=O)Cc1cccc(F)c1 | inactive | inactive | inactive | inactive | inactive | inactive
Cc1ccc(CNS(=O)(=O)CCN(C)C)cc1 | inactive | inactive | inactive | inactive | inactive | inactive
CN(C)CCS(=O)(=O)Cc1ccc(F)cc1 | inactive | inactive | Active | Active | inactive | inactive
CN(C)CCOP(=O)(O)Cc1ccc([N+](=O)[O-])cc1 | inactive | inactive | inactive | inactive | inactive | inactive
CN(C)CCCNS(=O)(=O)Cc1ccc(F)cc1 | inactive | inactive | inactive | inactive | inactive | inactive
COc1cccc(C(=O)NCCN2CCOCC2)c1 | Active | inactive | inactive | Active | inactive | Active
CN(C)CCS(=O)(=O)Nc1ccccc1 | inactive | inactive | inactive | inactive | inactive | Active
CN(C)CCN(C)CCS(=O)(=O)Nc1ccccc1 | inactive | inactive | inactive | inactive | inactive | Active

Reference: ChEMBL document CHEMBL3108700, “Designing anti-inflammatory drugs from parasitic worms: a synthetic small molecule analogue of the Acanthocheilonema viteae product ES-62 prevents development of collagen-induced arthritis” (J Med Chem, 2013)
